Reference: article PMC10809330 (RSC Medicinal Chemistry, 2023)

Experiments:
[1] = tested on: phosphorylated TAK1 (S412); assay: pTAK1; assay type: cell-based, murine; conditions: MPC-11 cells, 0.1 or 0.5 μM, 48 h, western blot
How it was run: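 MPC-11 cells were seeded at 0.5–1 × 10^6, left 24 h, then treated with test compound at 0.1 or 0.5 μM or DMSO for 48 h. Cells were lysed in RIPA (pH 7.4) with protease inhibitors and 1 mM PMSF, and protein was measured by BCA. Lysates were run on 10% SDS-PAGE and blotted to PVDF. Blots were probed overnight at 4 °C for pTAK1, TAK1 and β-actin, then with HRP secondaries for 2 h at 24 °C. Detection was by chemiluminescence, with bands quantified relative to actin.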

TAK1 = molecular target: T1, TAK1 (Homo sapiens, UniProt O43318); assay: TAK1 ADP-Glo kinase assay; assay type: biochemical; conditions: for TAK1 kinase inhibition: compound 500 nM
T1 sequence (O43318 1-303 limits assumed): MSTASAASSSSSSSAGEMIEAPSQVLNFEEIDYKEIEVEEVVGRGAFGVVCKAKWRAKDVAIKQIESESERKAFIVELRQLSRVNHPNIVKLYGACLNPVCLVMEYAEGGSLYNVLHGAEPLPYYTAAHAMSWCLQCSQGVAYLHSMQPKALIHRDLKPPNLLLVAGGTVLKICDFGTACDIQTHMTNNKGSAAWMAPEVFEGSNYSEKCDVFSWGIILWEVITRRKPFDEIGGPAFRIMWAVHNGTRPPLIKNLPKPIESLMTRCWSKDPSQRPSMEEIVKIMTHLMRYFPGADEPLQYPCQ
How it was run: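 Tiered TAK1 screen using the ADP-Glo kinase assay. Test compounds were first tested at 500 nM. Those exceeding 50% enzyme inhibition were retested at 100 nM, then at 20 nM. Values are means of triplicates with SD.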

kinase anti-targets = assay: KinomeScan profiling, kinase anti-targets; assay type: binding; conditions: Eurofins KinomeScan; KIT, ZAP70, JAK2, RET, KDR, PDGFR, FGFR, EGFR, BRAF, AKT, AURKA or B
PKAC alpha = PKAC alpha (Homo sapiens, UniProt P17612); assay: KinomeScan PKAC alpha; assay type: binding; conditions: in words
MPC-11 cells = assay: Cell viability assay; assay type: cell-based, murine; conditions: compound 200 nM
How it was run: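 MPC-11 cells were grown in DMEM with 10% FBS at 37 °C under 5% CO2 and kept below 10 passages. Cells were seeded at 4–5 × 10^3 per well, left 24 h, then exposed to test compound (screened at 1 and 0.2 μM) for 72 h. CellTiter-Blue was added for 3 h and fluorescence read at 560/590 nm. Runs were in triplicate, normalised to DMSO-treated cells.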

| SMILES | TAK1 kinase inhibition (TAK1) | other results |
| --- | --- | --- |
| Cc1n[nH]c2ccc(-c3cnc4ccc(N5C[C@@H](C)O[C@@H](C)C5)nn34)cc12 [Compound 3, (2S,6R)-2,6-Dimethyl-4-(3-(3-methyl-1H-indazol-5-yl)imidazo[1,2-b]pyridazin-6-yl)morpholine] |  | levels of phosphorylated TAK1 (S412) compared to DMSO control [1]: successful in reducing levels of phosphorylated TAK1 (S412) |
| C[C@@H]1CN(c2ccc3ncc(-c4ccccc4)n3n2)C[C@H](C)O1 [Compound 5, (2S,6R)-2,6-Dimethyl-4-(3-phenylimidazo[1,2-b]pyridazin-6-yl)morpholine] | negligible kinase inhibition |  |
| C[C@@H]1CN(c2ccc3ncc(-c4ccc(C#N)cc4)n3n2)C[C@H](C)O1 [Compound 6, 4-(6-((2S,6R)-2,6-Dimethylmorpholino)imidazo[1,2-b]pyridazin-3-yl)benzonitrile] | moderate kinase inhibition |  |
| C[C@@H]1CN(c2ccc3ncc(-c4ccc(C(F)(F)F)cc4)n3n2)C[C@H](C)O1 [Compound 7, (2S,6R)-2,6-Dimethyl-4-(3-(4-(trifluoromethyl)phenyl)imidazo[1,2-b]pyridazin-6-yl)morpholine] | moderate kinase inhibition |  |
| C[C@@H]1CN(c2ccc3ncc(-c4cccc(S(C)(=O)=O)c4)n3n2)C[C@H](C)O1 [Compound 8, (2S,6R)-2,6-Dimethyl-4-(3-(3-(methylsulfonyl)phenyl)imidazo[1,2-b]pyridazin-6-yl)morpholine] | moderate kinase inhibition |  |
| C[C@@H]1CN(c2ccc3ncc(-c4ccc(F)cc4)n3n2)C[C@H](C)O1 [Compound 9, (2S,6R)-4-(3-(4-Fluorophenyl)imidazo[1,2-b]pyridazin-6-yl)-2,6-dimethylmorpholine] | moderate kinase inhibition |  |
| C[C@@H]1CN(c2ccc3ncc(-c4ccc(OC(F)(F)F)cc4)n3n2)C[C@H](C)O1 [Compound 11, (2S,6R)-2,6-Dimethyl-4-(3-(4-(trifluoromethoxy)phenyl)imidazo[1,2-b]pyridazin-6-yl)morpholine] | negligible kinase inhibition |  |
| C[C@@H]1CN(c2ccc3ncc(-c4ccc(C(N)=O)cc4)n3n2)C[C@H](C)O1 [Compound 12, 4-(6-((2S,6R)-2,6-Dimethylmorpholino)imidazo[1,2-b]pyridazin-3-yl)benzamide] |  | inhibition of TAK1 (TAK1; compound 100 nM): decrease in TAK1 kinase inhibition compared to the previous screening |
| CNC(=O)c1ccc(-c2cnc3ccc(N4C[C@@H](C)O[C@@H](C)C4)nn23)cc1 [Compound 13, 4-(6-((2S,6R)-2,6-dimethylmorpholino)imidazo[1,2-b]pyridazin-3-yl)-N-methylbenzamide] | moderate kinase inhibition |  |
| C[C@@H]1CN(c2ccc3ncc(-c4ccc(CC#N)cc4)n3n2)C[C@H](C)O1 [Compound 14, 2-(4-(6-((2S,6R)-2,6-Dimethylmorpholino)imidazo[1,2-b]pyridazin-3-yl)phenyl)acetonitrile] | moderate kinase inhibition |  |
| C[C@@H]1CN(c2ccc3ncc(-c4ccc(F)c(C#N)c4)n3n2)C[C@H](C)O1 [Compound 16, 5-(6-((2S,6R)-2,6-Dimethylmorpholino)imidazo[1,2-b]pyridazin-3-yl)-2-fluorobenzonitrile] | moderate kinase inhibition |  |
| C[C@@H]1CN(c2ccc3ncc(-c4ccncc4)n3n2)C[C@H](C)O1 [Compound 17, (2S,6R)-2,6-Dimethyl-4-(3-(pyridin-4-yl)imidazo[1,2-b]pyridazin-6-yl)morpholine] | moderate kinase inhibition |  |
| C[C@@H]1CN(c2ccc3ncc(-c4cccnc4)n3n2)C[C@H](C)O1 [Compound 18, (2S,6R)-2,6-Dimethyl-4-(3-(pyridin-3-yl)imidazo[1,2-b]pyridazin-6-yl)morpholine] | negligible kinase inhibition |  |
| C[C@@H]1CN(c2ccc3ncc(-c4cccc(C#N)c4)n3n2)C[C@H](C)O1 [Compound 19, 3-(6-((2S,6R)-2,6-Dimethylmorpholino)imidazo[1,2-b]pyridazin-3-yl)benzonitrile] | negligible kinase inhibition |  |
| C[C@@H]1CN(c2ccc3ncc(-c4ccc5cn[nH]c5c4)n3n2)C[C@H](C)O1 [Compound 21, (2S,6R)-4-(3-(1H-Indazol-6-yl)imidazo[1,2-b]pyridazin-6-yl)-2,6-dimethylmorpholine] |  | inhibition at 0.5 µM (TAK1; read-out: TAK1 kinase inhibition, compound 500 nM): < 50% |
| C[C@@H]1CN(c2ccc3ncc(-c4ccc5[nH]nc(C6CC6)c5c4)n3n2)C[C@H](C)O1 [Compound 26, (2S,6R)-4-(3-(3-Cyclopropyl-1H-indazol-5-yl)imidazo[1,2-b]pyridazin-6-yl)-2,6-dimethylmorpholine] |  | levels of phosphorylated TAK1 (S412) compared to DMSO control [1]: successful in reducing levels of phosphorylated TAK1 (S412); inhibition of kinase anti-targets (kinase anti-targets): minimal inhibition; affinity for PKAC alpha (PKAC alpha): low affinity |
| Cc1n[nH]c2ccc(-c3cnc4ccc(N5CCO[C@@H](C)C5)nn34)cc12 [Compound 33, (S)-2-Methyl-4-(3-(3-methyl-1H-indazol-5-yl)imidazo[1,2-b]pyridazin-6-yl)morpholine] |  | inhibition of MPC-11 (MPC-11 cells): inactive |
| CCCn1/c(=N/C(=O)c2cccc(C(N)=O)c2)[nH]c2ccccc21 [Takinib, reference compound] |  | levels of phosphorylated TAK1 (S412) compared to DMSO control [1]: did not show a significant difference |
